Experimental data taken from ChEMBL document CHEMBL1125712 (J Med Chem, 1991).
Calls of active or inactive are those of the source. No cut-off for these calls is given here.

Columns and labels:
[1] = target: T1, Aldo-keto reductase family 1 member B1 (Homo sapiens, UniProt P15121); assay: Inhibition of aldose reductase (aldo-keto reductase, AKR1B1) isolated from human placenta.
Rattus norvegicus [2] = species: Rattus norvegicus; assay: animal or person; assay type: functional
Rattus norvegicus [3] = assay: Compound was evaluated for the ED50(chronic) in male Sprague-Dawley rats(n=5) treated with streptozotocin (85 mg/kg intravenously).; settings: oral
[4] = system: aldose reductase (Rattus norvegicus); assay: In vivo inhibition of sorbitol accumulation in the rat following 10 mg/kg p.o. administration.; settings: at 10 mg/kg
Rattus norvegicus [5] = assay: Compound was evaluated for the ED50(acute) in male Sprague-Dawley rats(n=4) treated with streptozotocin (85 mg/kg intravenously).; assay type: functional
Summary of the method: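 Streptozotocin-diabetic rats (85 mg/kg iv) dosed by oral gavage, aqueous suspension or solution, at 4, 7 and 24 h. Killed at 27 h. […] ED50 from log linear regression.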

Rattus norvegicus [6] = assay: Compound was evaluated in vivo for the inhibition of sorbitol accumulation administered orally at a dose of 0.25 mg/kg.; assay type: functional; settings: route oral
[7] = Compound was evaluated for the apparent pKa (dioxane/water)the ratio 2:1; assay type: physicochemical; settings: dioxane/water 2:1
Rattus norvegicus [8] = assay: Compound was evaluated for the ED50(chronic) in male Sprague-Dawley rats(n=5) treated with streptozotocin (85 mg/kg intravenously).; settings: oral; remark: listed apart in the source
[9] = Partition coefficient (logP); assay type: physicochemical; settings: octanol/water
Rattus norvegicus [10] = species: Rattus norvegicus; assay: Compound was tested for the inhibition of sorbitol accumulation in washed rat erythrocytes.
[11] = target: T2, Aldo-keto reductase family 1 member B1 (Rattus norvegicus, UniProt P07943); assay: Compound was tested for the inhibition of the rat lens aldose reductase using the substrate as glucose.
[12] = target: T2, Aldo-keto reductase family 1 member B1; assay: Compound was tested for the inhibition of the rat lens aldose reductase using the substrate as glyceraldehyde
[13] = Compound was evaluated for the apparent pKa (dioxane/water) the ratio 2:1; assay type: physicochemical; settings: dioxane/water 2:1
[14] = Compound was evaluated for the apparent pKa (dioxane/water) in the ratio 1:1; assay type: physicochemical; settings: dioxane/water 1:1
[15] = Compound was evaluated for the partition coefficient (octanol/pH 7.4 buffer); assay type: physicochemical
Summary of the method: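 Partition measured between n-octanol and pH 7.4 buffer.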

[16] = target: T1, Aldo-keto reductase family 1 member B1; assay: Compound was evaluated for its ability to inhibit the aldose reductase isolated from human placentae; Inactive at 10E-4 M
Rattus norvegicus [17] = assay: Compound was evaluated in vivo for the inhibition of sorbitol accumulation administered orally at a dose of 5 mg/kg.; assay type: functional; settings: route oral
Rattus norvegicus [18] = species: Rattus norvegicus; settings: at 25 mg/kg
Homo sapiens = species: Homo sapiens; assay: Compound was tested for the inhibition of sorbitol accumulation in washed human erythrocytes.; assay type: functional
Rattus norvegicus [19] = assay: Compound was evaluated in vivo for the inhibition of sorbitol accumulation administered orally at a dose of 5 mg/kg; Not significant; assay type: functional, organism-based; set-up: dose 5 mg/kg

Question: Which IC50 [1] does the source give for O=C(O)Cc1nn(Cc2nc3cc(F)c(F)cc3s2)c(=O)c2ccccc12 here?
Answer: Its IC50 is 68 nM.

Question: And the inhibition in vivo at 25 mg/kg (Rattus norvegicus [2]; dose 25 mg/kg, route oral)?
Answer: Its inhibition in vivo at 25 mg/kg is 75%.

Question: With O=C(O)Cc1nn(Cc2nc3cc(Cl)cc(Cl)c3s2)c(=O)c2ccccc12 as the molecule, how does the IC50 [1] read?
Answer: The IC50 was 4 nM.

Question: What about the ED50 (Rattus norvegicus [3]) of the same molecule?
Answer: The ED50 was 2.8 mg/kg.

Question: What about the inhibition [4] of the same molecule?
Answer: Its inhibition is 73%.

Question: And the ED50 (Rattus norvegicus [5]; oral)?
Answer: Its ED50 is 3.5 mg/kg.

Question: With O=C1NC(=O)[C@@]2(CCOc3ccc(F)cc32)N1 [SORBINIL] as the molecule, how does the ED50 (Rattus norvegicus [3]) read?
Answer: Its ED50 is 0.8 mg/kg.

Question: And the inhibition in vivo at 0.25 mg/kg (Rattus norvegicus [6])?
Answer: The inhibition in vivo at 0.25 mg/kg was 40.1%.

Question: Which IC50 [1] does the source give for O=C(O)Cc1nn(Cc2nc3cc(Br)ccc3s2)c(=O)c2ccccc12 here?
Answer: The IC50 was 3.1 nM.

Question: And the pKa [7]?
Answer: Its pKa is 6.35.

Question: What about the ED50 (Rattus norvegicus [5]; iv) of the same molecule?
Answer: Its ED50 is 5.6 mg/kg.

Question: And the ED50 (Rattus norvegicus [8])?
Answer: The ED50 was 4.9 mg/kg.

Question: What about the logP [9] of the same molecule?
Answer: Its logP is 3.35.

Question: What does the source list for O=C(O)Cc1nn(Cc2nc3cc(C(F)(F)F)ccc3s2)c(=O)c2ccccc12 [ZOPOLRESTAT]?
Answer: IC50 (Rattus norvegicus [10]): 220 nM; IC50 [11]: 10 nM; IC50 [12]: 41 nM; pKa [13]: 6.38; ED50 (Rattus norvegicus [5]; iv): 3.6 mg/kg; ED50 (Rattus norvegicus [8]): 2 mg/kg; logP [9]: 3.43; pKa [14]: 5.46; logD [15]: 0.55

Question: Which results are given for O=C(O)Cc1nn(Cc2nc3cccnc3s2)c(=O)c2ccccc12?
Answer: IC50 [1]: 10 nM; inhibition in vivo at 25 mg/kg (Rattus norvegicus [2]; dose 25 mg/kg, route oral): 83%

Question: With CN1C(C(=O)Nc2nccs2)=C(O)c2ccccc2S1(=O)=O [SUDOXICAM] as the molecule, how does the IC50 [16] read?
Answer: Its IC50 is “Not Active”.

Question: Which results are given for O=C(O)Cc1nn(Cc2nc3cc(F)cc(F)c3s2)c(=O)c2ccccc12?
Answer: IC50 [1]: 6.3 nM; ED50 (Rattus norvegicus [3]): 4 mg/kg; pKa [13]: 6.38; inhibition [4]: 80%; ED50 (Rattus norvegicus [5]; oral): 3.2 mg/kg; logP [9]: 3.01; pKa [14]: 5.47; logD [15]: 0.05

Question: What does the source list for O=C(O)c1nnc(O)c2ccccc12?
Answer: pKa [13]: 6.35; logP [9]: 2.42; pKa [14]: 5.49

Question: With O=C(O)Cc1nn(Cc2nc3c(Cl)ccc(Cl)c3s2)c(=O)c2ccccc12 as the molecule, how does the IC50 [1] read?
Answer: Its IC50 is 20 nM.

Question: And the inhibition in vivo at 25 mg/kg (Rattus norvegicus [2]; dose 25 mg/kg, route oral)?
Answer: The inhibition in vivo at 25 mg/kg was 65%.

Question: What does the source list for O=C(O)Cc1nn(Cc2nc3cc(F)ccc3s2)c(=O)c2ccccc12?
Answer: IC50 [1]: 6.9 nM; inhibition in vivo at 5 mg/kg (Rattus norvegicus [17]): 60%; pKa [13]: 6.35; ED50 (Rattus norvegicus [5]; iv): 5.3 mg/kg; ED50 (Rattus norvegicus [8]): 5.3 mg/kg; logP [9]: 2.42; pKa [14]: 5.49; logD [15]: -0.3

Question: Which results are given for O=C(O)Cc1nn(Cc2nc3c(ccc4ccccc43)s2)c(=O)c2ccccc12?
Answer: IC50 [1]: 510 nM; inhibition (Rattus norvegicus [18]): inactive

Question: Which results are given for O=C(O)Cc1nn(Cc2nc3ccccc3s2)c(=O)c2ccccc12?
Answer: IC50 [1]: 19 nM; ED50 (Rattus norvegicus [5]; oral): 18.5 mg/kg; inhibition in vivo at 25 mg/kg (Rattus norvegicus [2]; dose 25 mg/kg, route oral): 67%

Question: What does the source list for COc1cccc2sc(Cn3nc(CC(=O)O)c4ccccc4c3=O)nc12?
Answer: IC50 [1]: 100 nM; inhibition (Rattus norvegicus [18]): inactive

Question: For O=C(O)Cc1nn(Cc2nc3cc(C(F)(F)F)c(O)cc3s2)c(=O)c2ccccc12, which IC50 [1] is on record?
Answer: The IC50 was 120 nM.

Question: What about the inhibition (Rattus norvegicus [18]) of the same molecule?
Answer: Its inhibition is “inactive”.

Question: With Cc1ccc2nc(Cn3nc(CC(=O)O)c4ccccc4c3=O)sc2c1 as the molecule, how does the IC50 [1] read?
Answer: The IC50 was 320 nM.

Question: What about the inhibition (Rattus norvegicus [18]) of the same molecule?
Answer: The inhibition was “inactive”.

Question: Which ED50 (Rattus norvegicus [3]) does the source give for COc1ccc2c(C(=S)N(C)CC(=O)O)cccc2c1C(F)(F)F [TOLRESTAT] here?
Answer: Its ED50 is 26 mg/kg.

Question: And the IC50 (Homo sapiens)?
Answer: The IC50 was 15 nM.

Question: With O=C(O)Cc1nn(Cc2nc3ccc(Cl)cc3s2)c(=O)c2ccccc12 as the molecule, how does the IC50 [1] read?
Answer: The IC50 was 76 nM.

Question: And the inhibition in vivo at 25 mg/kg (Rattus norvegicus [2]; dose 25 mg/kg, route oral)?
Answer: The inhibition in vivo at 25 mg/kg was 61%.

Question: With Cc1cc(C)c2sc(Cn3nc(CC(=O)O)c4ccccc4c3=O)nc2c1 as the molecule, how does the IC50 [1] read?
Answer: The IC50 was 5.9 nM.

Question: And the inhibition in vivo at 25 mg/kg (Rattus norvegicus [2]; po)?
Answer: Its inhibition in vivo at 25 mg/kg is 39%.

Question: What does the source list for O=C(O)Cc1nn(Cc2nc3cc(Cl)c(Cl)cc3s2)c(=O)c2ccccc12?
Answer: IC50 [1]: 420 nM; inhibition in vivo at 25 mg/kg (Rattus norvegicus [2]; dose 25 mg/kg, route oral): 34%

Question: With CC(C)c1ccc2c(CC(=O)O)nn(Cc3nc4ccccc4s3)c(=O)c2c1 as the molecule, how does the IC50 [1] read?
Answer: The IC50 was 110 nM.

Question: What about the inhibition (Rattus norvegicus [19]) of the same molecule?
Answer: Its inhibition is “inactive”.

Question: What does the source list for CC(c1nc2ccccc2s1)n1nc(CC(=O)O)c2ccccc2c1=O (centres undefined)?
Answer: IC50 [1]: 43 nM; inhibition in vivo at 25 mg/kg (Rattus norvegicus [2]; dose 25 mg/kg, route oral): 50%
